# Shown are actives, neighbours in structure and some others; about 3.8% of the full set was active somewhere.
# NS3 helicase inh = inhibitors of Hepatitis C virus NS3 helicase; NS3 helicase DNA unwinding, Cy5 molecular beacon fluorescence; inhibition, % at 10.9 µM; 0.56% of 290,000 active;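 active means inhibition above the mean of all tested compounds plus 3 SD, set per campaign, cut at about 35% in these data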;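 further: 0% = DMSO wells and 100% = thioflavine S control wells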
#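 Compound dosing – single dose, 10.9 µM nominal final, DMSO 0.8% final · System – NS3 helicase fragment of HCV · Buffer or medium – MOPS pH 6.5, MgCl2, DTT, Tween20, BSA · Signal – Cy5 beacon fluorescence read at start and 1 h · Also added – annealed dual-labelled DNA beacon duplex, ATP-started · Schedule – 1 h at 25 °C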
# HSP90 refold inh = blocks HSP90-mediated luciferase refolding in reticulocyte lysate; inhibition, % at 5.6 µM; 0.91% of 290,000 active; Rabbit reticulocyte lysate, luciferase refolding luminescence, 3 h;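 active means inhibition above the screen-wide mean plus 3 SD, computed separately per campaign, cut at about 16% in these data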;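 further: 0% = DMSO wells and 100% = 60 µM geldanamycin wells; inhibitors lower the luminescence because luciferase stays unfolded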
# HSF1 activator = increases HSF-1 driven luciferase reporter signal | AID 504408 | 1.7% of 300,000 active | activation, % at 9 µM | NIH3T3-HGL HSF-1 luciferase reporter, MG132, 8 h; 100% = twice DMSO control signal;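 active means mean replicate activation of at least 50% with a set share of replicates each reaching 50%; inconclusive means only one of those two conditions met; inactive means mean below 50% and too few replicates reaching it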;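 further: 0% = median of the neutral control wells and 100% = twice that signal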
# HSF1 inh = HSF1 inhibition; 0.77% of 300,000 active; activity change, negative = inhibition, % at 7.5 µM (by protocol); AID 2098; NIH3T3-HGL HSE-luciferase, MG132-induced, luminescence 8 h; hits give low values;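 active means more than half of replicate wells show activity change below -50%, luminescence cut by over half; inconclusive means some wells, but at most half, below -50%; inactive means no replicate well below -50%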;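 further: luciferase reports HSF-1 transcriptional activity via heat shock element; 0% = median of DMSO wells and -100% = zero luminescence signal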
# Hep lipid drop = modulators of hepatic lipid droplet formation. AML12 mouse hepatocytes, oleate lipid droplets, BODIPY imaging. inhibition, % at 6.5 µM. 0.4% of 240,000 active;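 active means lipid droplet intensity inhibited by at least 50%, with more than 500 cells counted; inconclusive means wells with under 300 cells, treated as cytotoxic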
#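 Assay system: AML12 mouse liver cells | Compound dosing: One dose, 6.5 µM compound | Read-out basis: Droplet intensity reduction, % inhibition | Measured by: Fluorescence imaging, 20x objective, two fields per well | Schedule: Overnight treatment with compound plus oleate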
# Active calls of the source: *; ? = inconclusive; / = not tested or not shown.
SMILES,NS3 helicase inh,HSP90 refold inh,HSF1 activator,HSF1 inh,Hep lipid drop
CCOC(=O)Nc1ccc2c(c1)N(C(=O)CN(CC)CC)c1ccccc1C=C2,-5,-2,74*,58,-11
C#CCn1cc(Cl)cc(C(=O)Nc2ccccc2)c1=O,9,0,8,-3,1
C/C(=N\O)C1CCCCC1,5,-3,-66,-57*,-3
C=CCC(Nc1ccccc1)c1ccc(OC)c(OC)c1 (stereo not drawn),-2,0,-71,-63*,6
COc1cc(NC(=O)C2CCN(S(=O)(=O)c3ccc(Cl)cc3)CC2)ccc1-n1cnnn1,0,-3,29,-6,9
CCc1cccc(NS(=O)(=O)c2ccc3c(c2)NC(=O)C(C)S3)c1 (stereo not drawn),13,6,77*,35,-45
COc1ccc(C(=O)[C@@H]2CC[C@](C)(C(=O)O)C2(C)C)cc1,/,/,3,-2,/
CCCC(=O)Nc1ccccc1NC(=O)c1ccc(OC(C)=O)cc1,7,-2,14,1,-7
CC(C)c1ccc(OCC(=O)Nc2c3c(nn2C(C)(C)C)CS(=O)(=O)C3)cc1,/,/,22,7,/
O=C(COc1ccccc1[N+](=O)[O-])N(Cc1ccco1)C1CCS(=O)(=O)C1 (stereo not drawn),3,-4,-10,-5,-12
CCOC(=O)c1cc2occc2n1CC(=O)N1CCCc2ccccc21,28,2,-74,-66*,/
COc1ccc(-c2csc(NC(=O)/C(N=Nc3ccccc3)=C(\C)O)n2)cc1,-5,-3,-6,-3,4
Cc1ccnc(NC(c2ccsc2)c2ccc3ccc(C)nc3c2O)c1 (stereo not drawn),-6,1,-67,-54*,0
Cc1ccc(OC(=O)c2ccc3nc(C)sc3c2)cc1,-3,3,-67,-62*,6
C/C(=N\NC(=O)c1nnn(-c2nonc2N)c1CN(C)c1ccccc1)c1ccccn1,-14,3,1,5,-27
Cc1cc(C)c2c(c1)/C(=N\N=c1\sc3ccccc3n1C)C(=O)N2,-2,0,-5,3,0
COc1cc(/C=C/[N+](=O)[O-])ccc1OC(=O)/C=C/c1ccc(F)cc1,-1,10,70*,60,5
O=C(Nc1ccc(C(=O)O)cc1)Nc1ccc([N+](=O)[O-])cc1,0,-7,-13,-3,-2
COc1ccc(-c2cc(C(F)(F)F)nc(S(C)(=O)=O)n2)cc1,-2,7,321*,262,5
CCOC(=O)N1CCN(C(=O)CS(=O)(=O)c2cn(Cc3ccc(F)cc3)c3ccccc23)CC1,/,/,96*,70,15
O=C(c1cccs1)c1c[nH]cc1-c1ccccc1,/,/,4,3,/
C[C@H](NC(=O)c1ccccc1Cl)C(=O)NCCc1ccc(S(N)(=O)=O)cc1,-5,-1,56*,7,11
COC(=O)c1ccccc1NC(=O)CN1CCC(C)CC1,-5,2,-9,-3,-5
CCC(c1nnnn1Cc1ccco1)N(Cc1cc2cc(C)cc(C)c2[nH]c1=O)CC1CCCO1 (stereo not drawn),25,-1,64*,52,-6
COc1ccc(-c2cn3c(C)c(C(=O)N4CCN(c5ccc(F)cc5)CC4)sc3n2)cc1,3,68*,18,10,/
SMILES,NS3 helicase inh,HSP90 refold inh,HSF1 activator,HSF1 inh,Hep lipid drop
CS(=O)(=O)c1nc(-c2cccs2)cc(C(F)(F)F)n1,-5,5,-90,-90*,/
CSc1ncc(CN2CCc3c([nH]c4ccccc34)C2c2cccc(O)c2)cn1 (stereo not drawn),5,2,-4,0,0
CC(NC(=O)/C=C/c1ccco1)c1nc2ccccc2n1Cc1ccccc1F (stereo not drawn),6,-1,65*,33,1
Cc1cc2oc3c(c(=O)c2cc1C)C(c1ccc(C(C)C)cc1)N(CCCN1CCOCC1)C3=O (stereo not drawn),-70,-3,58*,33,-2
COCCCNC(=O)CCCCCNS(=O)(=O)c1ccc(Br)cc1,10,0,30,9,-8
O=C(CCC1CCCN(C(=O)c2cc3ccccc3o2)C1)NCc1ccc(F)c(F)c1 (stereo not drawn),-19,4,52*,44,/
COC(=O)c1ccc(CN2CCN(C3CCCCC3)C(CCO)C2)cc1 (stereo not drawn),13,-2,-72,-64*,1
CCn1c(C)cc(/C=C2/SC(=S)N(CC(=O)O)C2=O)c1C,19,0,-37,?,20
CN(c1ccccc1)c1nc(N)c([N+](=O)[O-])c(N2CCCCCC2)n1,8,0,78*,51,16
Cc1ccc(-c2nnc(SCC(=O)Nc3ccc4c(c3)oc3ccccc34)n2C)c(Cl)c1,-2,-8,57*,14,/
CCn1c(=O)cc(SCC(=O)Nc2ccc(Cl)cc2)c2ccccc21,-2,0,97*,32,/
CCOc1ccc(-c2nnc(SCc3nc4ccccc4[nH]3)n2N)cc1,0,-3,63*,46,-4
Cc1ccc(C)c(NCC(O)c2ccccc2)c1 (stereo not drawn),-4,1,7,3,-6
c1ccc(-c2nnc(NC3=NCCC3)o2)cc1,5,17*,12,-1,4
O=C(NCc1ccncc1)C(=O)NC1CC1,-10,2,8,3,-1
Nc1nonc1-n1nnc(C(=O)N/N=C/c2cccs2)c1-c1ccc2c(c1)OCO2,8,3,16,-3,-2
C[C@@H](NC(=O)c1coc(=O)c(Br)c1)c1ccccc1,-1,2,3,10,1
Cc1ccc(N(C(=O)CCCC(=O)Nc2ccccn2)C(C(=O)NC2CCCC2)c2ccc(O)cc2)cc1C (stereo not drawn),-9,1,1,5,-12
Cc1cccc(CN2CCC(C(=O)Nc3cccc(-c4cscn4)c3)CC2)n1,3,2,82*,40,-1
Cc1nc(SCC(=O)c2ccccc2)c(C#N)c(-c2ccco2)c1C(=O)NCc1ccco1,33,-2,76*,52,/
CCn1c(C)nc2cc(C(=O)NNC(=S)NC(=O)c3ccccc3)ccc21,5,-3,-60,-53*,1
Cc1occc1-c1nnc(SCC(=O)Nc2ccccc2)n1C,-1,-3,-85,-82*,2
CCOc1ccccc1/C=C/c1onc(C)c1S(=O)(=O)N1CCC(C(=O)NC)CC1,-23,-6,6,7,-5
O=C(Nc1cccc(Cl)c1)c1ccc(S(=O)(=O)NCC2CCCO2)cc1 (stereo not drawn),-6,-5,-91,-88*,-2
CCCN(CCC)S(=O)(=O)c1ccc(NC(=O)c2cc(C(=O)OC)cc([N+](=O)[O-])c2)cc1,-4,0,-71,-61*,/
COc1cccc2cc3c(=O)n(-c4ccccc4)nc-3oc12,7,1,6,-4,/

# Bioassay records as filed in PubChem.
